ChEMBL document CHEMBL4680236, “Design, synthesis and structure-activity relationships of novel 15-membered macrolides: Quinolone/quinoline-containing sidechains tethered to the C-6 position of azithromycin acylides” (Eur J Med Chem, 2020)
Values after ≈ are worked out from the molar mass of the structure shown.

Tests used:
Type in all cases: functional
Streptococcus pneumoniae [1] = experiment: Bactericidal activity against penicillin-susceptible Streptococcus pneumoniae PU09 harboring mef gene
How it was run: (§1)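 Bacteria were exposed to 1- to 8-fold their MIC of test sample, then transferred to fresh culture medium without antibacterial compound and incubated for the required time. Colonies were then counted. MBC is the lowest concentration giving a reduction in colony number of >3 Log₁₀.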

Streptococcus pneumoniae [2] = experiment: Ratio of MBC to MIC against penicillin-susceptible Streptococcus pneumoniae PU09
Haemophilus influenzae [3] = experiment: Bactericidal activity against azithromycin-susceptible Haemophilus influenzae ATCC 49247
How it was run: (§2)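 Bacteria were exposed to 1- to 8-fold MIC of the sample, then transferred to fresh medium without antibacterial. After further incubation, colonies were counted. MBC was taken as the lowest concentration giving a >3 log10 reduction in colony number.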

Streptococcus pneumoniae [4] = experiment: Bactericidal activity against Erythromycin-susceptible Streptococcus pneumoniae ATCC 49619; how it was run: as §2
Streptococcus pyogenes [5] = experiment: Ratio of MBC to MIC against MLSB-resistant Streptococcus pyogenes 12-206 harboring ermA gene
Streptococcus pneumoniae [6] = experiment: Antibacterial activity against MLSB-resistant Streptococcus pneumoniae 07P390 harboring ermB gene assessed as reduction in microbial growth
Haemophilus influenzae [7] = experiment: Ratio of MBC to MIC against azithromycin-susceptible Haemophilus influenzae ATCC 49247
Streptococcus pyogenes [8] = experiment: Antibacterial activity against MLSB-resistant Streptococcus pyogenes 12-206 harboring ermA gene assessed as reduction in microbial growth
Staphylococcus aureus [9] = experiment: Bactericidal activity against MLSB/methicillin-resistant Staphylococcus aureus 15B196; how it was run: as §1
Staphylococcus aureus [10] = experiment: Bactericidal activity against MLSB/methicillin/ciprofloxacin-resistant Staphylococcus aureus PU32 harboring ermA gene; how it was run: as §1
Staphylococcus aureus [11] = experiment: Antibacterial activity against MLSB/methicillin-resistant Staphylococcus aureus 15B196 assessed as reduction in microbial growth
Staphylococcus aureus [12] = experiment: Ratio of MBC to MIC against MLSB/methicillin/ciprofloxacin-resistant Staphylococcus aureus PU32 harboring ermA gene
Streptococcus pneumoniae [13] = experiment: Antibacterial activity against penicillin-susceptible Streptococcus pneumoniae PU09 harboring mef gene assessed as reduction in microbial growth
Haemophilus influenzae [14] = experiment: Antibacterial activity against azithromycin-susceptible Haemophilus influenzae ATCC 49247 assessed as reduction in microbial growth
Streptococcus pneumoniae [15] = experiment: Ratio of MBC to MIC against Erythromycin-susceptible Streptococcus pneumoniae ATCC 49619
Staphylococcus aureus [16] = experiment: Antibacterial activity against MLSB/methicillin/ciprofloxacin-resistant Staphylococcus aureus PU32 harboring ermA gene assessed as reduction in microbial growth
Streptococcus pneumoniae [17] = experiment: Bactericidal activity against MLSB-resistant Streptococcus pneumoniae 07P390 harboring ermB gene assessed as reduction in microbial growth; how it was run: as §1
Streptococcus pneumoniae [18] = experiment: Antibacterial activity against Erythromycin-susceptible Streptococcus pneumoniae ATCC 49619 assessed as reduction in microbial growth
Streptococcus pyogenes [19] = experiment: Bactericidal activity against MLSB-resistant Streptococcus pyogenes 12-206 harboring ermA gene; how it was run: as §1

SMILES	MBC (Streptococcus pneumoniae [1])	Ratio (Streptococcus pneumoniae [2])	MBC (Haemophilus influenzae [3])	MBC (Streptococcus pneumoniae [4])	Ratio (Streptococcus pyogenes [5])	MIC (Streptococcus pneumoniae [6])	Ratio (Haemophilus influenzae [7])	MIC (Streptococcus pyogenes [8])	MBC (Staphylococcus aureus [9])	MBC (Staphylococcus aureus [10])	MIC (Staphylococcus aureus [11])	Ratio (Staphylococcus aureus [12])	MIC (Streptococcus pneumoniae [13])	MIC (Haemophilus influenzae [14])	Ratio (Streptococcus pneumoniae [15])	MIC (Staphylococcus aureus [16])	MBC (Streptococcus pneumoniae [17])	MIC (Streptococcus pneumoniae [18])	MBC (Streptococcus pyogenes [19])
CC[C@H]1OC(=O)[C@H](C)[C@@H](OC(=O)Cc2ccccn2)[C@H](C)[C@@H](O[C@@H]2O[C@H](C)C[C@H](N(C)C)[C@H]2O)[C@](C)(OC(=O)CCNCCC#Cc2ccc3c(c2)c(=O)c(C(=O)O)cn3C2CC2)C[C@@H](C)CN(C)[C@H](C)[C@H]2OC(=O)O[C@@]21C	8 µg/mL (≈ 7.36 µM)	2	128 µg/mL (≈ 118 µM)	1 µg/mL (≈ 0.921 µM)	2	64 µg/mL	2	32 µg/mL	> 256 µg/mL	> 256 µg/mL	> 256 µg/mL	>4	4 µg/mL	64 µg/mL	1	64 µg/mL	64 µg/mL	1 µg/mL	64 µg/mL (≈ 58.9 µM)
CC[C@H]1OC(=O)[C@H](C)[C@@H](OC(=O)Cc2ccccn2)[C@H](C)[C@@H](O[C@@H]2O[C@H](C)C[C@H](N(C)C)[C@H]2O)[C@](C)(OC(=O)CCN2CCN(c3cc4c(cc3F)c(=O)c(C(N)=O)cn4CC)CC2)C[C@@H](C)CN(C)[C@H](C)[C@@H](O)[C@]1(C)O	8 µg/mL (≈ 7.39 µM)	2	4 µg/mL (≈ 3.7 µM)	1 µg/mL (≈ 0.924 µM)	8	64 µg/mL	1	16 µg/mL	128 µg/mL (≈ 118 µM)	> 256 µg/mL	128 µg/mL		4 µg/mL	4 µg/mL	2	128 µg/mL	128 µg/mL	0.5 µg/mL	128 µg/mL (≈ 118 µM)
CC[C@H]1OC(=O)[C@H](C)[C@@H](OC(=O)Cc2ccccn2)[C@H](C)[C@@H](O[C@@H]2O[C@H](C)C[C@H](N(C)C)[C@H]2O)[C@](C)(OC(=O)CCNCCC#Cc2ccc3[nH]ccc(=O)c3c2)C[C@@H](C)CN(C)[C@H](C)[C@@H](O)[C@]1(C)O	4 µg/mL (≈ 4.1 µM)	2	128 µg/mL (≈ 131 µM)	0.25 µg/mL (≈ 0.256 µM)	>8	256 µg/mL	2	2 µg/mL	> 256 µg/mL	> 128 µg/mL	> 256 µg/mL	>8	2 µg/mL	64 µg/mL	1	16 µg/mL	> 256 µg/mL	0.25 µg/mL	> 16 µg/mL
CC[C@H]1OC(=O)[C@H](C)[C@@H](OC(=O)Cc2ccccn2)[C@H](C)[C@@H](O[C@@H]2O[C@H](C)C[C@H](N(C)C)[C@H]2O)[C@](C)(OC(=O)CCNCCC#Cc2ccc3c(c2)c(=O)c(C(N)=O)cn3C)C[C@@H](C)CN(C)[C@H](C)[C@@H](O)[C@]1(C)O	4 µg/mL (≈ 3.87 µM)	2	64 µg/mL (≈ 61.9 µM)	0.5 µg/mL (≈ 0.484 µM)	>8	256 µg/mL	2	8 µg/mL	> 256 µg/mL	> 128 µg/mL	> 256 µg/mL	>8	2 µg/mL	32 µg/mL	2	16 µg/mL	> 256 µg/mL	0.25 µg/mL	> 64 µg/mL
CC[C@H]1OC(=O)[C@H](C)[C@@H](OC(=O)Cc2ccccn2)[C@H](C)[C@@H](O[C@@H]2O[C@H](C)C[C@H](N(C)C)[C@H]2O)[C@](C)(OC(=O)CCN2CCN(c3cc4c(cc3F)c(=O)c(C(N)=O)cn4C3CC3)CC2)C[C@@H](C)CN(C)[C@H](C)[C@@H](O)[C@]1(C)O	4 µg/mL (≈ 3.66 µM)	1	128 µg/mL (≈ 117 µM)	0.5 µg/mL (≈ 0.457 µM)	8	128 µg/mL	2	16 µg/mL	> 256 µg/mL	> 256 µg/mL	> 256 µg/mL		4 µg/mL	64 µg/mL	2	128 µg/mL	128 µg/mL	0.25 µg/mL	128 µg/mL (≈ 117 µM)
CC[C@H]1OC(=O)[C@H](C)[C@@H](OC(=O)Cc2ccccn2)[C@H](C)[C@@H](O[C@@H]2O[C@H](C)C[C@H](N(C)C)[C@H]2O)[C@](C)(OC(=O)CCNCCC#Cc2ccc3c(c2)c(=O)c(C(=O)NC)cn3C2CC2)C[C@@H](C)CN(C)[C@H](C)[C@@H](O)[C@]1(C)O	8 µg/mL (≈ 7.45 µM)	2	128 µg/mL (≈ 119 µM)	1 µg/mL (≈ 0.932 µM)	4	256 µg/mL	2	32 µg/mL	> 256 µg/mL	> 256 µg/mL	> 256 µg/mL		4 µg/mL	64 µg/mL	2	> 256 µg/mL	256 µg/mL	0.5 µg/mL	128 µg/mL (≈ 119 µM)
CC[C@H]1OC(=O)[C@H](C)[C@@H](OC(=O)Cc2ccccn2)[C@H](C)[C@@H](O[C@@H]2O[C@H](C)C[C@H](N(C)C)[C@H]2O)[C@](C)(OC(=O)CCN2CCN(c3cc4c(cc3F)c(=O)c(C(=O)O)cn4C3CC3)CC2)C[C@@H](C)CN(C)[C@H](C)[C@H]2OC(=O)O[C@@]21C	16 µg/mL (≈ 14.3 µM)	4	16 µg/mL (≈ 14.3 µM)	16 µg/mL (≈ 14.3 µM)	>8	> 256 µg/mL	2	64 µg/mL	> 256 µg/mL	> 256 µg/mL	> 256 µg/mL		4 µg/mL	8 µg/mL	4	> 256 µg/mL	> 256 µg/mL	4 µg/mL	> 256 µg/mL
CC[C@H]1OC(=O)[C@H](C)[C@@H](OC(=O)Cc2ccccn2)[C@H](C)[C@@H](O[C@@H]2O[C@H](C)C[C@H](N(C)C)[C@H]2O)[C@](C)(OC(=O)CCNCCC#Cc2ccc3c(c2)c(=O)c(C(N)=O)cn3C2CC2)C[C@@H](C)CN(C)[C@H](C)[C@@H](O)[C@]1(C)O	4 µg/mL (≈ 3.78 µM)	1	64 µg/mL (≈ 60.4 µM)	0.5 µg/mL (≈ 0.472 µM)	4	256 µg/mL	1	32 µg/mL	> 256 µg/mL	> 256 µg/mL	> 256 µg/mL		4 µg/mL	64 µg/mL	1	128 µg/mL	> 256 µg/mL	0.5 µg/mL	128 µg/mL (≈ 121 µM)
